For orientation: IC50 means the point on the concentration scale where inhibition reaches its midpoint.

One data set concerns Plasmodium falciparum. In words: Antimalarial activity against chloroquine-sensitive NF54 isolated Plasmodium falciparum 3D7 infected in erythrocytes assessed as inhibition of parasitic growth after 48 hrs by optical microscopy. The data set is classed as functional, organism-based. The settings on record: 3D7, 48 h. Put shortly:
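P. falciparum 3D7 in erythrocytes at 1% initial parasitemia, 2% hematocrit. Samples dissolved in DMSO at 10 mg/mL stock, diluted in complete medium to seven test concentrations. Each dilution tested in triplicate; 48 h at 37 °C. Growth inhibition read by optical microscopy of well contents.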

The subject of another data set is MRC5. Nature of the data set: Cytotoxicity against human MRC5 cells assessed as cell growth inhibition after 48 hrs by alamar blue assay. To be noted: MRC5, 48 h. It is filed as cell-based. Put shortly: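 Human MRC-5 fibroblasts kept in DMEM with 10% FBS, 2 mM glutamine, streptomycin and penicillin at 37 °C, 5% CO2. Seeded at 2.5 × 10⁴ cells/well, 24 h, then DMSO-dissolved compounds diluted in medium were added; control wells held 0.1% DMSO final. Exposure 48 h; Alamar Blue added for the last 3 h; fluorescence read at 530–560 nm excitation.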
On the technique in general: The colour change of resazurin is a common sign of viable cells or microbes.

Data set [1] can be described thus: Selectivity index, ratio of IC50 for MRC5 cells to IC50 for chloroquine-sensitive NF54 isolated Plasmodium falciparum 3D7. To be noted: human; read-out: Ratio IC50. The data set is classed as toxicity, cell-based.

As to `COC1=CC(=O)c2ccccc2C12CO2` (stereo not given), the figures for the IC50 in the data set on Plasmodium falciparum and in the data set with MRC5 were greater than 50 µM and 116 µM, respectively. Besides, the selectivity ratio in data set [1] is less than 2.3.
In the case of `C=CCOC1=CC(=O)c2ccccc2C1=O`, the results for the IC50 with Plasmodium falciparum and in the data set on MRC5 were 5.18 µM and 64.8 µM, respectively. Besides, the selectivity ratio in data set [1] was determined as 12.
On to `C=CCOC1=CC(=O)c2ccccc2C12CO2` (stereo not given), for which the IC50 was greater than 50 µM in the data set with Plasmodium falciparum and 26.4 µM with MRC5. For the same compound, in data set [1], the selectivity ratio is less than 0.53.
The like results for `O=C1C(Cl)=C(Cl)C2(CO2)c2ccccc21` (stereo not given) were, in that order, 6.22 µM, 92.5 µM and 15.
`CC1(C)CCC2=C(O1)C1(CO1)c1ccccc1C2=O` (stereo not given): the figures for the IC50 in the data set with Plasmodium falciparum and in the data set on MRC5 were 3.71 µM and greater than 100 µM, respectively. Besides, the selectivity ratio in data set [1] is greater than 27.
For the compound `O=C1C(Cl)=C(Cl)C2(CO2)C(Cl)=C1Cl`, the values for the IC50 with Plasmodium falciparum and with MRC5 were 3.95 µM and 368 µM, respectively. Further, the selectivity ratio in data set [1] was determined as 93.
Take `NC1=CC(=O)c2ccccc2C12CO2` (stereo not given): the 50% inhibitory concentration (IC50) is greater than 50 µM in the data set on Plasmodium falciparum and greater than 100 µM with MRC5.
For `N#CC1=C(C#N)C(=O)C(Cl)=C(Cl)C1=O`, the IC50 in the data set on Plasmodium falciparum is greater than 50 µM; with MRC5 it was greater than 100 µM.
Turning to `O=C1C=C(Nc2ccccc2)C2(CO2)c2ccccc21` (stereo not given), the IC50 is greater than 50 µM with Plasmodium falciparum and 135 µM with MRC5. In data set [1], the selectivity ratio was less than 2.7.
For the compound `COc1c(Cl)c(Cl)c(OC)c(C#N)c1C#N`, the IC50 in the data set with Plasmodium falciparum is greater than 50 µM; in the data set with MRC5 it was greater than 100 µM.
Take `NC1=CC(=O)c2ccccc2C1=O`: the IC50 with Plasmodium falciparum is 5.14 µM; in the data set with MRC5, 322 µM. The selectivity ratio in data set [1] stood at 63.
Consider `CC1(C)CC2=C(O1)C1(CO1)c1ccccc1C2=O` (stereo not given), for which the IC50 in the data set with Plasmodium falciparum was greater than 50 µM; in the data set on MRC5, 55.7 µM. Also, the selectivity ratio in data set [1] was less than 1.1.
For `CC1(C)CC2=C(O1)C(=O)c1ccccc1C2=O`, in that order: greater than 50 µM, 56.1 µM and less than 1.1.
For `O=C1C=C(Nc2ccccc2)C(=O)c2ccccc21`, in that order: 6.3 µM, greater than 100 µM and greater than 15.
Consider `COC1=CC(=O)c2ccccc2C1=O` [2-Methoxy-1,4-naphthoquinone], for which the half-inhibitory concentration (IC50) was greater than 50 µM in the data set with Plasmodium falciparum and 5.2 µM in the data set with MRC5. Also, in data set [1], the selectivity ratio was less than 0.1.
`CC1(C)CCC2=C(O1)C(=O)c1ccccc1C2=O` [ALPHA-LAPACHONE]: the IC50 in the data set on Plasmodium falciparum was greater than 50 µM; with MRC5 it was greater than 100 µM.
For the compound `O=C1C(Cl)=C(Cl)C(=O)C(Cl)=C1Cl` [CHLORANIL], the IC50 in the data set on Plasmodium falciparum was 22.4 µM; in the data set on MRC5, greater than 100 µM. For the same compound, in data set [1], the selectivity ratio is greater than 4.4.
Consider `O=C1C(Cl)=C(Cl)C(=O)c2ccccc21` [Dichlon], for which the IC50 in the data set with Plasmodium falciparum was 13.9 µM; in the data set with MRC5, 98.2 µM. Also, the selectivity ratio in data set [1] worked out at 7.2.

Source of the values: ChEMBL document CHEMBL3758142, “Synthesis and antimalarial activity of quinones and structurally-related oxirane derivatives” (Eur J Med Chem, 2016).
